Results reported in ChEMBL document CHEMBL1649579, “A novel tryptophanyl-tRNA synthetase gene confers high-level resistance to indolmycin” (2009).
Values after ≈ are worked out from the molar mass of the structure shown.

Tests used:
Type in all cases: functional
Streptomyces coelicolor [1] = experiment: Antimicrobial activity against wild-type Streptomyces coelicolor after 48 hrs
Method in brief: (§1)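 Indolmycin MIC on Difco nutrient agar containing the indicated indolmycin concentrations. Spores are grown at 30C for 48 h. MIC is the lowest indolmycin concentration that prevents growth after 2 days.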

Streptomyces coelicolor [2] = experiment: Antimicrobial activity against trpRS1 deficient Streptomyces coelicolor B725 after 48 hrs; conditions: B725, 48 h; method in brief: as §1
Streptomyces coelicolor [3] = experiment: Antimicrobial activity against Streptomyces coelicolor B725 harboring trpRS1 ORF after 48 hrs; conditions: B725, 48 h
Method in brief: (§2)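 Agar MIC in S. coelicolor trpRS1-null strain B725. Each ORF is cloned into pIJ10257 under the constitutive ermE* promoter for equalized expression. Growth is on Difco nutrient agar with indolmycin at the indicated concentrations, 30C, 48 h. MIC is the concentration that inhibits growth.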

Streptomyces avermitilis = experiment: Antimicrobial activity against Streptomyces avermitilis harboring trpRS1 homolog after 48 hrs; method in brief: as §1
Streptomyces griseus = experiment: Antimicrobial activity against Streptomyces griseus after 48 hrs; method in brief: as §1
Streptomyces coelicolor [4] = experiment: Antimicrobial activity against Streptomyces coelicolor B725 harboring trpRS2 ORF after 48 hrs; conditions: B725, 48 h; method in brief: as §2
Streptomyces coelicolor [5] = experiment: Antimicrobial activity against Streptomyces coelicolor B725 harboring trpRS2 L9F mutant ORF after 48 hrs; conditions: B725, 48 h; method in brief: as §2
Streptomyces coelicolor [6] = experiment: Antimicrobial activity against Streptomyces coelicolor B725 harboring trpRS2 H48Q mutant ORF after 48 hrs; conditions: B725, 48 h; method in brief: as §2
Streptomyces coelicolor [7] = experiment: Antimicrobial activity against Streptomyces coelicolor B725 harboring trpRS2 H48N mutant ORF after 48 hrs; conditions: B725, 48 h; method in brief: as §2
Streptomyces coelicolor [8] = experiment: Antimicrobial activity against Streptomyces coelicolor B725 harboring trpRS2 Q13K mutant ORF after 48 hrs; conditions: B725, 48 h; method in brief: as §2
Streptomyces coelicolor [9] = experiment: Antimicrobial activity against Streptomyces coelicolor B725 harboring trpRS2 L9F/Q13K mutant ORF after 48 hrs; conditions: B725, 48 h; method in brief: as §2
Streptomyces coelicolor [10] = experiment: Antimicrobial activity against Streptomyces coelicolor B725 harboring trpRS2 L9F/H48Q mutant ORF after 48 hrs; conditions: B725, 48 h; method in brief: as §2
Streptomyces coelicolor [11] = experiment: Antimicrobial activity against Streptomyces coelicolor B725 harboring trpRS2 locus after 48 hrs; conditions: B725, 48 h
Method in brief: (§3)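 Agar MIC in trpRS1-null S. coelicolor B725 carrying the trpRS2 locus (93 nt upstream to 96 nt downstream of the ORF, with or without point mutations) […]. Plates are Difco nutrient agar with indicated indolmycin levels, read for growth after 48 h at 30C.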

Streptomyces coelicolor [12] = experiment: Antimicrobial activity against Streptomyces coelicolor B725 harboring trpRS2 C(-17)A locus after 48 hrs; conditions: B725, 48 h; method in brief: as §3
Streptomyces coelicolor [13] = experiment: Antimicrobial activity against Streptomyces coelicolor B725 harboring trpRS2 C(-17)A/L9F locus after 48 hrs; conditions: B725, 48 h; method in brief: as §3
Streptomyces coelicolor [14] = experiment: Antimicrobial activity against Streptomyces coelicolor B725 harboring trpRS2 C(-17)A/H48Q locus after 48 hrs; conditions: B725, 48 h; method in brief: as §3
Streptomyces coelicolor [15] = experiment: Antimicrobial activity against Streptomyces coelicolor B725 harboring trpRS2 G(-13)T locus after 48 hrs; conditions: B725, 48 h; method in brief: as §3
Streptomyces coelicolor [16] = experiment: Antimicrobial activity against Streptomyces coelicolor B725 harboring trpRS2 G(-13)T/L9F locus after 48 hrs; conditions: B725, 48 h; method in brief: as §3
Streptomyces coelicolor [17] = experiment: Antimicrobial activity against Streptomyces coelicolor B725 harboring trpRS2 G(-13)T/H48Q locus after 48 hrs; conditions: B725, 48 h; method in brief: as §3
Streptomyces coelicolor [18] = experiment: Ratio of MIC for Streptomyces coelicolor B725 harboring trpRS2 ORF to MIC for Streptomyces coelicolor B725
Method in brief: (§4)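 Fold increase is the indolmycin MIC of each construct-bearing B725 strain (ermE* promoter) divided by the MIC of the parent trpRS1-null B725. Both MICs come from Difco nutrient agar plates containing indolmycin, read for growth after 2 days at 30C.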

Streptomyces coelicolor [19] = experiment: Ratio of MIC for Streptomyces coelicolor B725 harboring trpRS2 L9F mutant ORF to MIC for Streptomyces coelicolor B725; method in brief: as §4
Streptomyces coelicolor [20] = experiment: Ratio of MIC for Streptomyces coelicolor B725 harboring trpRS2 H48Q mutant ORF to MIC for Streptomyces coelicolor B725; method in brief: as §4
Streptomyces coelicolor [21] = experiment: Ratio of MIC for Streptomyces coelicolor B725 harboring trpRS2 H48N mutant ORF to MIC for Streptomyces coelicolor B725; method in brief: as §4
Streptomyces coelicolor [22] = experiment: Ratio of MIC for Streptomyces coelicolor B725 harboring trpRS2 Q13K mutant ORF to MIC for Streptomyces coelicolor B725; method in brief: as §4
Streptomyces coelicolor [23] = experiment: Ratio of MIC for Streptomyces coelicolor B725 harboring trpRS2 L9F/Q13K mutant ORF to MIC for Streptomyces coelicolor B725; method in brief: as §4
Streptomyces coelicolor [24] = experiment: Ratio of MIC for Streptomyces coelicolor B725 harboring trpRS2 L9F/H48Q mutant ORF to MIC for Streptomyces coelicolor B725; method in brief: as §4
Streptomyces coelicolor [25] = experiment: Ratio of MIC for Streptomyces coelicolor B725 harboring trpRS2 locus to MIC for Streptomyces coelicolor B725; method in brief: as §4
Streptomyces coelicolor [26] = experiment: Ratio of MIC for Streptomyces coelicolor B725 harboring trpRS2 C(-17)A locus to MIC for Streptomyces coelicolor B725; method in brief: as §4
Streptomyces coelicolor [27] = experiment: Ratio of MIC for Streptomyces coelicolor B725 harboring trpRS2 C(-17)A/L9F locus to MIC for Streptomyces coelicolor B725; method in brief: as §4
Streptomyces coelicolor [28] = experiment: Ratio of MIC for Streptomyces coelicolor B725 harboring trpRS2 C(-17)A/H48Q locus to MIC for Streptomyces coelicolor B725; method in brief: as §4
Streptomyces coelicolor [29] = experiment: Ratio of MIC for Streptomyces coelicolor B725 harboring trpRS2 G(-13)T locus to MIC for Streptomyces coelicolor B725; method in brief: as §4
Streptomyces coelicolor [30] = experiment: Ratio of MIC for Streptomyces coelicolor B725 harboring trpRS2 G(-13)T/L9F locus to MIC for Streptomyces coelicolor B725; method in brief: as §4
Streptomyces coelicolor [31] = experiment: Ratio of MIC for Streptomyces coelicolor B725 harboring trpRS2 G(-13)T/H48Q locus to MIC for Streptomyces coelicolor B725; method in brief: as §4
Streptomyces coelicolor [32] = experiment: Ratio of MIC for Streptomyces coelicolor B725 overexpressing tryptophanyl-tRNA synthetase gene to MIC for Streptomyces coelicolor B725; method in brief: as §4

Work on `CNC1=NC(=O)[C@H]([C@H](C)c2c[nH]c3ccccc23)O1` [INDOMYCIN] yielded an MIC (Streptomyces coelicolor [1]) of over 150 µg/mL, an MIC (Streptomyces coelicolor [2]) of 0.25 µg/mL (≈ 0.972 µM) and an MIC (Streptomyces coelicolor [3]) of 10 µg/mL (≈ 38.9 µM). For the same molecule, the MIC (Streptomyces avermitilis) was 5 µg/mL (≈ 19.4 µM), the MIC (Streptomyces griseus) was 15 µg/mL (≈ 58.3 µM) and the MIC (Streptomyces coelicolor [4]) was 0.25 µg/mL (≈ 0.972 µM). It also gave an MIC (Streptomyces coelicolor [5]) of 5 µg/mL (≈ 19.4 µM), an MIC (Streptomyces coelicolor [6]) of over 75 µg/mL and an MIC (Streptomyces coelicolor [7]) of over 75 µg/mL. It also gave an MIC (Streptomyces coelicolor [8]) of 3 µg/mL (≈ 11.7 µM), an MIC (Streptomyces coelicolor [9]) of 8 µg/mL (≈ 31.1 µM) and an MIC (Streptomyces coelicolor [10]) of over 75 µg/mL. For the same molecule, the MIC (Streptomyces coelicolor [11]) was 0.25 µg/mL (≈ 0.972 µM), the MIC (Streptomyces coelicolor [12]) was 2 µg/mL (≈ 7.77 µM) and the MIC (Streptomyces coelicolor [13]) was 5 µg/mL (≈ 19.4 µM). For the same molecule, the MIC (Streptomyces coelicolor [14]) was over 75 µg/mL, the MIC (Streptomyces coelicolor [15]) was 5 µg/mL (≈ 19.4 µM) and the MIC (Streptomyces coelicolor [16]) was 12 µg/mL (≈ 46.6 µM). The MIC (Streptomyces coelicolor [17]) was over 75 µg/mL, the “fold change (FC)” value (Streptomyces coelicolor [18]) was 1 and the “fold change (FC)” value (Streptomyces coelicolor [19]) was 20. For the same molecule, the “fold change (FC)” value (Streptomyces coelicolor [20]) was over 300, the “fold change (FC)” value (Streptomyces coelicolor [21]) was over 300 and the “fold change (FC)” value (Streptomyces coelicolor [22]) was 12. For the same molecule, the “fold change (FC)” value (Streptomyces coelicolor [23]) was 32, the “fold change (FC)” value (Streptomyces coelicolor [24]) was over 300 and the “fold change (FC)” value (Streptomyces coelicolor [25]) was 1. The “fold change (FC)” value (Streptomyces coelicolor [26]) was 8, the “fold change (FC)” value (Streptomyces coelicolor [27]) was 20 and the “fold change (FC)” value (Streptomyces coelicolor [28]) was over 300. The “fold change (FC)” value (Streptomyces coelicolor [29]) was 20, the “fold change (FC)” value (Streptomyces coelicolor [30]) was 48 and the “fold change (FC)” value (Streptomyces coelicolor [31]) was over 300. For the same molecule, the “fold change (FC)” value (Streptomyces coelicolor [32]) was 60.
